According to ChEMBL document CHEMBL1143420, “Distribution of suramin, an antitrypanosomal drug, across the blood-brain and blood-cerebrospinal fluid interfaces in wild-type and P-glycoprotein transporter-deficient mice” (Antimicrob Agents Chemother, 2007):

Key:
[1] = Protein binding in artificial plasma assessed as tritiated drug level; assay type: ADME, cell-free; settings: read-out: PPB (converted)
Method in brief: (§1)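 [3H]suramin (0.14 µCi) was dissolved in 0.7 ml of warmed artificial plasma, mouse plasma, or reconstituted human plasma. Binding was measured by centrifugal ultrafiltration. Mouse plasma came from heparinized cardiac blood of male FVB mice, spun at 5,400 x g for 10 min. Human plasma was lyophilized citrated plasma. Protein retention by the filter was checked by the Lowry method.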

[2] = Biodistribution in wild type FVB Mdr1a/Mdr1b positive mouse pituitary gland assessed as tritiated drug level at 150 uM perfusion after 30 mins by capillary depletion assay; assay type: ADME, organism-based; settings: in vivo, other, 0.5 h
Method in brief: (§2)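 The method compared multiple-time CNS uptake in Mdr1a/Mdr1b+/+ and –/– FVB male mice (about 25 g; genotype confirmed by PCR). […] Regional dpm/g was expressed relative to plasma (RTissue%). 3-4 mice per point. Genotypes were compared by Student's t test.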

[3] = Biodistribution in perfused wild type FVB Mdr1a/Mdr1b positive mouse choroid plexus assessed as tritiated drug level after 2.5 mins relative to control; assay type: ADME, organism-based; settings: in vivo
Method in brief: (§3)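 Mice were perfused with artificial plasma for 4 min, then decapitated. The IVth ventricle choroid plexus was excised and preincubated 10 min in artificial CSF at 37°C. […] BALB/c tissue also received 150 µM phenylarsine oxide in 0.05% DMSO, or 0.05% DMSO alone.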

[4] = Biodistribution in perfused FVB Mdr1a/Mdr1b deficient mouse choroid plexus assessed as tritiated drug level after 2.5 mins relative to control; assay type: ADME, organism-based; settings: in vivo; method in brief: as §3
[5] = Biodistribution in BALB/c mouse choroid plexus assessed as tritiated drug level at 150 uM perfusion after 10 mins by capillary depletion assay in presence of DMSO; assay type: ADME, organism-based; settings: in vivo, other
Method in brief: (§4)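 BALB/c mice were perfused in situ via the heart at 5 ml/min. A 10-min preperfusion used either 150 µM phenylarsine oxide in 0.05% DMSO (final) or a 0.05% DMSO control. […] Brain regions were sampled and counted by liquid scintillation. Results are RTissue% as mean ± SEM.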

[6] = Biodistribution in wild type FVB Mdr1a/Mdr1b positive mouse pineal gland assessed as tritiated drug level at 150 uM perfusion after 30 mins by capillary depletion assay; assay type: ADME, organism-based; settings: in vivo, other, 0.5 h; method in brief: as §2
[7] = Biodistribution in perfused BALB/c mouse choroid plexus assessed as drug accumulation after 2.5 mins in presence of DMSO; assay type: ADME, organism-based; settings: in vivo; method in brief: as §3
[8] = Biodistribution in FVB Mdr1a/Mdr1b deficient mouse choroid plexus assessed as tritiated drug level at 150 uM perfusion after 30 mins by capillary depletion assay; assay type: ADME, organism-based; settings: in vivo, other, 0.5 h; method in brief: as §2
[9] = Biodistribution in perfused BALB/c mouse choroid plexus assessed as drug accumulation after 2.5 mins in presence of phenylarsine oxide; assay type: ADME, organism-based; settings: in vivo; method in brief: as §3
[10] = Biodistribution in BALB/c mouse pineal gland assessed as tritiated drug level at 5 ml/min perfusion after 30 min; assay type: ADME, organism-based; settings: in vivo, other, 0.5 h
Method in brief: (§5)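 BALB/c mice were anesthetized (medetomidine 2 mg/kg, ketamine 150 mg/kg), heparinized, and perfused via the left ventricle at 5 ml/min with oxygenated artificial plasma (Krebs-Henseleit base, 1 g/liter BSA, 37°C). […] Tissue dpm/g was expressed as % of plasma dpm/ml (RTissue%). 3-4 mice per point.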

[11] = Biodistribution in perfused BALB/c mouse choroid plexus assessed as tritiated drug level after 2.5 mins in presence of phenylarsine oxide relative to control; assay type: ADME, organism-based; settings: in vivo; method in brief: as §3
[12] = Biodistribution in perfused FVB Mdr1a/Mdr1b deficient mouse choroid plexus assessed as drug accumulation after 30 mins; assay type: ADME, organism-based; settings: in vivo, 0.5 h; method in brief: as §3
[13] = Biodistribution in perfused FVB Mdr1a/Mdr1b deficient mouse choroid plexus assessed as drug accumulation after 2.5 mins; assay type: ADME, organism-based; settings: in vivo; method in brief: as §3
[14] = Biodistribution in perfused wild type FVB Mdr1a/Mdr1b positive mouse choroid plexus assessed as drug accumulation after 2.5 mins; assay type: ADME, organism-based; settings: in vivo; method in brief: as §3
[15] = Biodistribution in BALB/c mouse 4th ventricle choroid plexus assessed as tritiated drug level at 5 ml/min perfusion after 30 min; assay type: ADME, organism-based; settings: in vivo, other, 0.5 h; method in brief: as §5
[16] = Biodistribution in perfused BALB/c mouse choroid plexus assessed as tritiated drug level after 2.5 mins in presence of DMSO relative to control; assay type: ADME, organism-based; settings: in vivo; method in brief: as §3
[17] = Biodistribution in perfused wild type FVB Mdr1a/Mdr1b positive mouse choroid plexus assessed as tritiated drug level after 30 mins relative to control; assay type: ADME, organism-based; settings: in vivo, 0.5 h; method in brief: as §3
[18] = Protein binding in mouse plasma assessed as tritiated drug level; assay type: ADME, cell-free; settings: read-out: PPB (converted); method in brief: as §1
[19] = Protein binding in human plasma assessed as tritiated drug level; assay type: ADME, cell-free; settings: read-out: PPB (converted); method in brief: as §1
[20] = Biodistribution in perfused FVB Mdr1a/Mdr1b deficient mouse choroid plexus assessed as tritiated drug level after 30 mins relative to control; assay type: ADME, organism-based; settings: in vivo, 0.5 h; method in brief: as §3
[21] = Partition coefficient of the compound; settings: octanol/water
[22] = Biodistribution in wild type FVB Mdr1a/Mdr1b positive mouse choroid plexus assessed as tritiated drug level at 150 uM perfusion after 30 mins by capillary depletion assay; assay type: ADME, organism-based; settings: in vivo, other, 0.5 h; method in brief: as §2
[23] = Biodistribution in FVB Mdr1a/Mdr1b deficient mouse pineal gland assessed as tritiated drug level at 150 uM perfusion after 30 mins by capillary depletion assay; assay type: ADME, organism-based; settings: in vivo, other, 0.5 h; method in brief: as §2
[24] = Biodistribution in perfused wild type FVB Mdr1a/Mdr1b positive mouse choroid plexus assessed as drug accumulation after 30 mins; assay type: ADME, organism-based; settings: in vivo, 0.5 h; method in brief: as §3
[25] = Biodistribution in FVB Mdr1a/Mdr1b deficient mouse pituitary gland assessed as tritiated drug level at 150 uM perfusion after 30 mins by capillary depletion assay; assay type: ADME, organism-based; settings: in vivo, other, 0.5 h; method in brief: as §2
[26] = Biodistribution in BALB/c mouse pituitary gland assessed as tritiated drug level at 5 ml/min perfusion after 30 min; assay type: ADME, organism-based; settings: in vivo, other, 0.5 h; method in brief: as §5
Thalamus [27] = test: Biodistribution in FVB Mdr1a/Mdr1b deficient mouse thalamus assessed as tritiated drug level at 150 uM perfusion after 30 mins by capillary depletion assay; assay type: ADME, organism-based; settings: in vivo, other, 0.5 h; method in brief: as §2
Mus musculus = organism: Mus musculus; test: Drug uptake in BALB/c mouse assessed as tritiated drug level at 5 ml/min perfusion after 10 min relative to [14C]sucrose; assay type: ADME, organism-based; settings: in vivo, other
Hypothalamus [28] = test: Biodistribution in wild type FVB Mdr1a/Mdr1b positive mouse hypothalamus assessed as tritiated drug level at 150 uM perfusion after 30 mins by capillary depletion assay; assay type: ADME, organism-based; settings: in vivo, other, 0.5 h; method in brief: as §2
[29] = Biodistribution in FVB Mdr1a/Mdr1b deficient mouse frontal cortex assessed as tritiated drug level at 150 uM perfusion after 30 mins by capillary depletion assay; assay type: ADME, organism-based; settings: in vivo, other, 0.5 h; method in brief: as §2
[30] = Biodistribution in wild type FVB Mdr1a/Mdr1b positive mouse caudate putamen assessed as tritiated drug level at 150 uM perfusion after 30 mins by capillary depletion assay; assay type: ADME, organism-based; settings: in vivo, other, 0.5 h; method in brief: as §2
Cerebellum = test: Biodistribution in FVB Mdr1a/Mdr1b deficient mouse cerebellum assessed as tritiated drug level at 150 uM perfusion after 30 mins by capillary depletion assay; assay type: ADME, organism-based; settings: in vivo, other, 0.5 h; method in brief: as §2
Hypothalamus [31] = test: Biodistribution in FVB Mdr1a/Mdr1b deficient mouse hypothalamus assessed as tritiated drug level at 150 uM perfusion after 30 mins by capillary depletion assay; assay type: ADME, organism-based; settings: in vivo, other, 0.5 h; method in brief: as §2
[32] = Biodistribution in FVB Mdr1a/Mdr1b deficient mouse caudate putamen assessed as tritiated drug level at 150 uM perfusion after 30 mins by capillary depletion assay; assay type: ADME, organism-based; settings: in vivo, other, 0.5 h; method in brief: as §2
[33] = Biodistribution in wild type FVB Mdr1a/Mdr1b positive mouse brain 4th ventricle choroid plexus assessed as tritiated drug level at 150 uM perfusion after 30 mins by capillary depletion assay; assay type: ADME, organism-based; settings: in vivo, other, 0.5 h; method in brief: as §2
Thalamus [34] = test: Biodistribution in BALB/c mouse thalamus assessed as tritiated drug level at 150 uM perfusion after 10 mins by capillary depletion assay in presence of phenylarsine ocide; assay type: ADME, organism-based; settings: in vivo, other; method in brief: as §4

Cc1ccc(C(=O)Nc2ccc(S(=O)(=O)O)c3cc(S(=O)(=O)O)cc(S(=O)(=O)O)c23)cc1NC(=O)c1cccc(NC(=O)Nc2cccc(C(=O)Nc3cc(C(=O)Nc4ccc(S(=O)(=O)O)c5cc(S(=O)(=O)O)cc(S(=O)(=O)O)c45)ccc3C)c2)c1 [SURAMIN]
fraction unbound [1]: 0.047 | Drug uptake [2]: 46% | Drug uptake [3]: 9.5% | Drug uptake [4]: 12.5% | Drug uptake [5]: 99.4% | Drug uptake [6]: 263% | Drug uptake [7]: 6.7% | Drug uptake [8]: 97% | Drug uptake [9]: 11.4% | Drug uptake [10]: 388% | Drug uptake [11]: 13% | Drug uptake [12]: 26.6% | Drug uptake [13]: 10.9% | Drug uptake [14]: 8.6% | Drug uptake [15]: 163% | Drug uptake [16]: 7.4% | Drug uptake [17]: 27.2% | fraction unbound [18]: 0.03 | fraction unbound [19]: 0.006 | Drug uptake [20]: 29.3% | partition coefficient [21]: 0.00023 | Drug uptake [22]: 100% | Drug uptake [23]: 437% | Drug uptake [24]: 25.3% | Drug uptake [25]: 57% | Drug uptake [26]: 39%

OC[C@H]1O[C@@](CO)(O[C@H]2O[C@H](CO)[C@@H](O)[C@H](O)[C@H]2O)[C@@H](O)[C@@H]1O [SUCROSE]
Drug uptake [2]: 80.4% | Drug uptake [3]: 0.9% | Drug uptake [4]: 1.8% | Drug uptake (Thalamus [27]): 3.4% | Drug uptake [6]: 54.4% | Drug uptake (Mus musculus): 1.56% | Drug uptake [11]: 1.6% | Drug uptake (Hypothalamus [28]): 2.2% | Drug uptake [29]: 2.5% | Drug uptake [30]: 1.1% | Drug uptake [16]: 0.7% | Drug uptake [17]: 2.1% | Drug uptake (Cerebellum): 2.5% | Drug uptake [20]: 2.6% | Drug uptake (Hypothalamus [31]): 5.8% | Drug uptake [32]: 2.5% | Drug uptake [33]: 83.2% | Activity (Thalamus [34]): 2.2%
